Experimental data: article PMC4545412 (Planta medica, 2015)
Read-outs that look alike come from different tables or passages of the source.

Experiments:
[1] = system: human colon cancer (HT-29) cell line; assay: Cytotoxicity assay against HT-29 human colon cancer cells; details: for HT-29 ED50: HT-29 human colon cancer cells, > 20 µM considered inactive
NF-κB p65 subunit = NF-κB p65 subunit (Homo sapiens, UniProt Q04206); assay: Enzyme-based ELISA NF-κB; format: biochemical
[2] = system: human colon cancer (HT-29) cell line
[3] = system: Plasmodium falciparum Dd2; assay: Antimalarial bioassay, 72 h parasite growth assay; format: cell-based; details: DD2, read-out: P. falciparum IC50
How it was run: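 72 h growth assay of test compounds on the drug-resistant Dd2 strain of Plasmodium falciparum, following an earlier protocol with minor modifications. Artemisinin was the positive control.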

[4] = system: Candida albicans (ATCC 18804); assay: Antifungal bioassay, growth of the pathogenic yeast; format: cell-based; details: ATCC18804, read-out: growth inhibition of C. albicans cells
P. falciparum strain 3D7 = details: read-out: IC50, in vitro antimalarial activity; cited from earlier work
Plasmodium falciparum = details: cited from earlier work
[5] = read-out: NF-κB (p65) IC50, enzyme-based ELISA, > 20 µM considered inactive

NF-κB p65 subunit, sequence (Q04206 whole entry): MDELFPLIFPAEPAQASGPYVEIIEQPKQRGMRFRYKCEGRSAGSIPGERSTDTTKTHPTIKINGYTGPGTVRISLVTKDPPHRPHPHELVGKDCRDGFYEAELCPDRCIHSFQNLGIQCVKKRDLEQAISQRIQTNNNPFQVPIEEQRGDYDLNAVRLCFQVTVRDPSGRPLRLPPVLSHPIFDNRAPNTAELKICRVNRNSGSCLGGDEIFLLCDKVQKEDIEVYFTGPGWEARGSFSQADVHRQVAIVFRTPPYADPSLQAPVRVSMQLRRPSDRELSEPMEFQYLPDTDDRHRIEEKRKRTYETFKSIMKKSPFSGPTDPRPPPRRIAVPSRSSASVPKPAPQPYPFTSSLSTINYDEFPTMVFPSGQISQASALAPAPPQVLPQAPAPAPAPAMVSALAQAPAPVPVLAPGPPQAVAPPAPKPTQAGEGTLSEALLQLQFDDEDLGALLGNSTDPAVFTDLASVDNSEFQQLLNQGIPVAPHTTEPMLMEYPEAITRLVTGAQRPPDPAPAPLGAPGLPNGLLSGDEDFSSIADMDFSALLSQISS

In the case of “N-3-benzoyldihydrocyclomicrophylline F [Compound 7]”, the “HT-29 ED50” value [1] is reported as 1.9 µM and the IC50 (NF-κB p65 subunit; [5]) is reported as greater than 20 µM.
With `C=C(C)C1CCC2(CO)CCC3(C)C(CCC4C5(C)CCC(O)C(C)(COC(=O)/C=C\c6ccc(O)cc6)C5CCC43C)C12` (stereo not drawn) [Compound 5, 23-O-(Z)-p-coumaroyl-23-hydroxybetulin] the “HT-29 ED50” value [1] was 18.4 µM, the IC50 (NF-κB p65 subunit; [5]) was greater than 20 µM and the “cytotoxic effect against HT-29 cells (in words)” value [2] was “marginal cytotoxic effects”.
In the case of `C=C(C)C1CCC2(CO)CCC3(C)C(CCC4C5(C)CCC(OC(=O)/C=C/c6ccc(O)cc6)C(C)(CO)C5CCC43C)C12` (stereo not drawn) [Compound 1, 3-O-(E)-p-coumaroyl-23-hydroxybetulin], the “HT-29 ED50” value [1] is reported as greater than 20 µM and the IC50 (NF-κB p65 subunit; [5]) is reported as greater than 20 µM.
With `CC(=O)O[C@H]1C(=O)[C@@]2(C)[C@H]([C@H](OC(=O)c3ccccc3)[C@]3(O)C[C@H](OC(=O)[C@H](O)[C@@H](NC(=O)c4ccccc4)c4ccccc4)C(C)=C1C3(C)C)[C@]1(OC(C)=O)CO[C@@H]1C[C@@H]2O` [Paclitaxel, reference compound] the “HT-29 ED50” value [1] was 0.001 µM.
Compound `C[C@@H]1CC[C@H]2[C@@H](C)C(=O)O[C@@H]3O[C@@]4(C)CC[C@@H]1[C@]32OO4` [Artemisinin, reference compound] has an IC50 [3] of 0.0007 µM.
For `C=C(C)C1CCC2(CO)CCC3(C)C(CCC4C5(C)CCC(OC(=O)/C=C\c6ccc(O)cc6)C(C)(CO)C5CCC43C)C12` (stereo not drawn) [Compound 3, 3-O-(Z)-p-coumaroyl-23-hydroxy-3-epi-betulin], the “HT-29 ED50” value [1] was 3.3 µM and the IC50 (NF-κB p65 subunit; [5]) was greater than 20 µM.
With `C[C@@H]1[C@H](O)[C@@H](C)/C=C/C=C/C=C/C=C/C=C/C=C/C=C/[C@H](O[C@@H]2O[C@H](C)[C@@H](O)[C@H](N)[C@@H]2O)C[C@@H]2O[C@](O)(C[C@@H](O)C[C@@H](O)[C@H](O)CC[C@@H](O)C[C@@H](O)CC(=O)O[C@H]1C)C[C@H](O)[C@H]2C(=O)O` [amphotericin B] the inhibition at 200 µg/mL [4] was 100%.
In the case of `C=C(C)[C@@H]1CC[C@]2(C(=O)OC)CC[C@]3(C)[C@H](CC[C@@H]4[C@@]5(C)CC[C@H](O)C(C)(C)[C@@H]5CC[C@]43C)[C@@H]12` [its methylate], the IC50 (P. falciparum strain 3D7) is given as 7 µM.
For `C=C(C)C1CCC2(CO)CCC3(C)C(CCC4C5(C)CCC(OC(=O)/C=C/c6ccc(O)cc6)C(C)(CO)C5CCC43C)C12` (stereo not drawn) [Compound 2, 3-O-(E)-p-coumaroyl-23-hydroxy-3-epi-betulin], the “cytotoxic effect against HT-29 cells (in words)” value ([1]; HT-29 cells) was “marginal cytotoxic effects”, the “HT-29 ED50” value [1] was 13.2 µM and the IC50 (NF-κB p65 subunit; [5]) was greater than 20 µM.
With `C=C(C)[C@@H]1CC[C@]2(COC(C)=O)CC[C@]3(C)[C@H](CC[C@@H]4[C@@]5(C)CC[C@H](OC(C)=O)C(C)(C)[C@@H]5CC[C@]43C)[C@@H]12` [Compound 8, 3,28-O-diacetylbetulin] the “HT-29 ED50” value [1] was greater than 20 µM and the IC50 (NF-κB p65 subunit; [5]) was greater than 20 µM.
In the case of `C=C(C)[C@@H]1CC[C@]2(CO)CC[C@]3(C)[C@H](CC[C@@H]4[C@@]5(C)CC[C@H](O)[C@@](C)(CO)[C@@H]5CC[C@]43C)[C@@H]12` [Compound 9, 23-hydroxybetulin], the “HT-29 ED50” value [1] is reported as greater than 20 µM and the IC50 (NF-κB p65 subunit; [5]) is reported as 4 µM.
In the case of `C=C(C)[C@@H]1CC[C@]2(CO)CC[C@]3(C)[C@H](CC[C@@H]4[C@@]5(C)CC[C@H](O)C(C)(C)[C@@H]5CC[C@]43C)[C@@H]12` [Compound 6, betulin], the “HT-29 ED50” value [1] is reported as greater than 20 µM, the IC50 [3] is reported as greater than 10 µM and the IC50 (NF-κB p65 subunit) is reported as greater than 20 µM.
In the case of O-tigloylcyclovirobuxeine-B, the “IC50, in vitro antiplasmodial activity” value (Plasmodium falciparum) is given as 0.46 µg/mL and the IC50 (Plasmodium falciparum; read-out: IC50, in vitro antiplasmodial activity) is given as 0.92 µM.
For `C=C(C)C1CCC2(CO)CCC3(C)C(CCC4C5(C)CCC(O)C(C)(COC(=O)/C=C/c6ccc(O)cc6)C5CCC43C)C12` (stereo not drawn) [Compound 4, 23-O-(E)-p-coumaroyl-23-hydroxybetulin], the “HT-29 ED50” value [1] was greater than 20 µM and the IC50 (NF-κB p65 subunit; [5]) was greater than 20 µM.
